What was measured:
CDK4 = details: ref Squires et al, 2009; cited from earlier work
QTc intervals = assay: ECG analysis; format: in vivo, human
How it was run: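 After dose level 1, patients with QTc ⩾460 ms at baseline, congenital long QT or QT-affecting medication were excluded. 12-lead ECGs were taken immediately before and after each infusion on days 1, 4, 8 and 11 of cycle 1, with a confirmatory ECG within 48 h of any abnormality. QT was machine-recorded with Bazett correction. At 27.0 mg m−2, 24-h ambulatory ECG started immediately after the cycle 1 infusion. An independent cardiologist reviewed all tracings.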

[1] = test system: patients with advanced refractory solid tumours or non-Hodgkin's lymphoma; assay: Phase I dose escalation: safety, tolerability, DLT and adverse events; format: in vivo, human

In the case of `O=C(NC1CCNCC1)c1n[nH]cc1NC(=O)c1c(Cl)cccc1Cl` [AT7519, N-(4-piperidinyl)-4-(2,6-dichlorobenzoylamino)-1H-pyrazole-3-carboxamide], the IC50 (CDK4) is listed as 100 nM, the “patients with transient QTc increases” value (QTc intervals; among the 24 patients with baseline QTc ⩽450 ms) is listed as 10 patients and the QTc prolongation (QTc intervals; serial ECGs, 24-h ambulatory ECG in five patients at the RP2D level) is listed as “no clinically significant QTc prolongations”. The “ALP elevation: No. of patients with AEs of any grade” value (“ALP elevation: No. of patients” for short) ([1]; 14.4 mg m^−2 (n=5)) was 3 No. of patients, the “AST elevation: No. of patients with AEs of any grade” value (“AST elevation: No. of patients” below) ([1]; 14.4 mg m^−2 (n=5)) was 2 No. of patients and the “Anaemia: No. of patients with AEs of any grade” value (shortened to “Anaemia: No. of patients”) ([1]; 14.4 mg m^−2 (n=5)) was 5 No. of patients. The “Anorexia: No. of patients with AEs of any grade” value (shortened to “Anorexia: No. of patients”) ([1]; 14.4 mg m^−2 (n=5)) was 0 No. of patients, the “Creatinine elevation: No. of patients with AEs of any grade” value (“Creatinine elevation: No. of patients” below) ([1]; 14.4 mg m^−2 (n=5)) was 1 No. of patients and the “Diarrhoea: No. of patients with AEs of any grade” value (from here on “Diarrhoea: No. of patients”) ([1]; 14.4 mg m^−2 (n=5)) was 0 No. of patients. For the same compound, the “Fatigue: No. of patients with AEs of any grade” value (“Fatigue: No. of patients” below) ([1]; 14.4 mg m^−2 (n=5)) was 0 No. of patients, the “Hyperglycaemia (random): No. of patients with AEs of any grade” value (“Hyperglycaemia (random): No. of patients” for short) ([1]; 14.4 mg m^−2 (n=5)) was 0 No. of patients and the “Infection without neutropenia: No. of patients with AEs of any grade” value ([1]; 14.4 mg m^−2 (n=5)) was 0 No. of patients. For the same compound, the “Lymphopenia: No. of patients with AEs of any grade” value (from here on “Lymphopenia: No. of patients”) ([1]; 14.4 mg m^−2 (n=5)) was 4 No. of patients, the “Mucositis: No. of patients with AEs of any grade” value (from here on “Mucositis: No. of patients”) ([1]; 14.4 mg m^−2 (n=5)) was 0 No. of patients and the “Nausea: No. of patients with AEs of any grade” value (“Nausea: No. of patients” below) ([1]; 14.4 mg m^−2 (n=5)) was 1 No. of patients. The “Neutropenia: No. of patients with AEs of any grade” value ([1]; 14.4 mg m^−2 (n=5)) was 0 No. of patients, the “Thrombocytopenia: No. of patients with AEs of any grade” value (“Thrombocytopenia: No. of patients” below) ([1]; 14.4 mg m^−2 (n=5)) was 0 No. of patients and the “Vomiting: No. of patients with AEs of any grade” value (“Vomiting: No. of patients” for short) ([1]; 14.4 mg m^−2 (n=5)) was 1 No. of patients. For the same compound, the “ALP elevation: No. of patients” value ([1]; 21.6 mg m^−2 (n=7)) was 5 No. of patients, the “AST elevation: No. of patients” value ([1]; 21.6 mg m^−2 (n=7)) was 2 No. of patients and the “Anaemia: No. of patients” value ([1]; 21.6 mg m^−2 (n=7)) was 6 No. of patients. The “Anorexia: No. of patients” value ([1]; 21.6 mg m^−2 (n=7)) was 1 No. of patients, the “Creatinine elevation: No. of patients” value ([1]; 21.6 mg m^−2 (n=7)) was 1 No. of patients and the “Diarrhoea: No. of patients” value ([1]; 21.6 mg m^−2 (n=7)) was 2 No. of patients. The “Fatigue: No. of patients” value ([1]; 21.6 mg m^−2 (n=7)) was 4 No. of patients, the “Hyperglycaemia (random): No. of patients” value ([1]; 21.6 mg m^−2 (n=7)) was 1 No. of patients and the “Infection without neutropenia: No. of patients with AEs of any grade” value ([1]; 21.6 mg m^−2 (n=7)) was 1 No. of patients. For the same compound, the “Lymphopenia: No. of patients” value ([1]; 21.6 mg m^−2 (n=7)) was 5 No. of patients, the “Mucositis: No. of patients” value ([1]; 21.6 mg m^−2 (n=7)) was 3 No. of patients and the “Nausea: No. of patients” value ([1]; 21.6 mg m^−2 (n=7)) was 2 No. of patients. For the same compound, the “Neutropenia: No. of patients with AEs of any grade” value ([1]; 21.6 mg m^−2 (n=7)) was 0 No. of patients, the “Thrombocytopenia: No. of patients” value ([1]; 21.6 mg m^−2 (n=7)) was 1 No. of patients and the “Vomiting: No. of patients” value ([1]; 21.6 mg m^−2 (n=7)) was 1 No. of patients. The “ALP elevation: No. of patients” value ([1]; 27.0 mg m^−2 (n=15)) was 7 No. of patients, the “AST elevation: No. of patients” value ([1]; 27.0 mg m^−2 (n=15)) was 9 No. of patients and the “Anaemia: No. of patients” value ([1]; 27.0 mg m^−2 (n=15)) was 12 No. of patients. The “Anorexia: No. of patients” value ([1]; 27.0 mg m^−2 (n=15)) was 2 No. of patients, the “Creatinine elevation: No. of patients” value ([1]; 27.0 mg m^−2 (n=15)) was 1 No. of patients and the “Diarrhoea: No. of patients” value ([1]; 27.0 mg m^−2 (n=15)) was 3 No. of patients. For the same compound, the “Fatigue: No. of patients” value ([1]; 27.0 mg m^−2 (n=15)) was 10 No. of patients, the “Hyperglycaemia (random): No. of patients” value ([1]; 27.0 mg m^−2 (n=15)) was 9 No. of patients and the “Infection without neutropenia: No. of patients with AEs of any grade” value ([1]; 27.0 mg m^−2 (n=15)) was 3 No. of patients. The “Lymphopenia: No. of patients” value ([1]; 27.0 mg m^−2 (n=15)) was 13 No. of patients, the “Mucositis: No. of patients” value ([1]; 27.0 mg m^−2 (n=15)) was 11 No. of patients and the “Nausea: No. of patients” value ([1]; 27.0 mg m^−2 (n=15)) was 6 No. of patients. The “Neutropenia: No. of patients with AEs of any grade” value ([1]; 27.0 mg m^−2 (n=15)) was 4 No. of patients, the “Thrombocytopenia: No. of patients” value ([1]; 27.0 mg m^−2 (n=15)) was 6 No. of patients and the “Vomiting: No. of patients” value ([1]; 27.0 mg m^−2 (n=15)) was 4 No. of patients. The “ALP elevation: No. of patients” value ([1]; 32.4 mg m^−2 (n=5)) was 5 No. of patients, the “AST elevation: No. of patients” value ([1]; 32.4 mg m^−2 (n=5)) was 3 No. of patients and the “Anaemia: No. of patients” value ([1]; 32.4 mg m^−2 (n=5)) was 5 No. of patients. For the same compound, the “Anorexia: No. of patients” value ([1]; 32.4 mg m^−2 (n=5)) was 1 No. of patients, the “Creatinine elevation: No. of patients” value ([1]; 32.4 mg m^−2 (n=5)) was 2 No. of patients and the “Diarrhoea: No. of patients” value ([1]; 32.4 mg m^−2 (n=5)) was 0 No. of patients. The “Fatigue: No. of patients” value ([1]; 32.4 mg m^−2 (n=5)) was 3 No. of patients, the “Hyperglycaemia (random): No. of patients” value ([1]; 32.4 mg m^−2 (n=5)) was 2 No. of patients and the “Infection without neutropenia: No. of patients with AEs of any grade” value ([1]; 32.4 mg m^−2 (n=5)) was 2 No. of patients. For the same compound, the “Lymphopenia: No. of patients” value ([1]; 32.4 mg m^−2 (n=5)) was 5 No. of patients, the “Mucositis: No. of patients” value ([1]; 32.4 mg m^−2 (n=5)) was 3 No. of patients and the “Nausea: No. of patients” value ([1]; 32.4 mg m^−2 (n=5)) was 4 No. of patients.
